Screening data from PubChem.
Sampled rows, rich in hits. Any-hit rate of the full collection: about 5.5%.
HSV augment = increases HSV replication in cells. HSV replication augmentation in cells, fold increase. 220,000 tested, 0.005% active. maximum fold increase; in the data active = maximum fold increase above about 1.5; inconclusive = no clear call, values can overlap the other calls; tested in PC3 cells
STAT3 act = STAT3 signaling activation; U3A cells, IL-6 STAT3-luciferase reporter, luminescence; 100% = signal with IL-6 EC80 alone; activation (% of control), % at 5.6 µM; 190,000 tested, 0.91% active; AID 871;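 active = activation above the screen-wide mean of compound activation plus 3 SD, cut at about 130% in these data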
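Material: STAT3-luciferase reporter U3A cells; Probe or stimulus: IL-6 (33 ng/mL); Incubation: compound pre-incubation 1 h before IL-6, then 6 h stimulation at 37 °C; Technique: luminescence from STAT3-driven luciferase reporter; Evaluation: % activation versus median of IL-6-stimulated wells; Controls: IL-6-only high control.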
STAT3 inh = STAT3 signaling inhibition. U3A cells, IL-6 STAT3-luciferase reporter, luminescence; host cell line lacks STAT1. AID 862. inhibition, % at 5.5 µM. 190,000 tested, 0.89% active;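 active = inhibition above the mean inhibition across all screened compounds plus 3 SD, cut at about 44% in these data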
STAT1 activator = activators of IFN-gamma induced STAT1 signaling | AID 932 | 200,000 tested, 2.6% active | NIH 3T3 STAT1-luciferase reporter, luminescence; 100% = IFN-gamma alone, no compound | activation (% of control), % at 5.5 µM;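 active = activation above the screen-wide mean activation plus 3 SD, cut at about 130% in these data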
STAT1 blocker = STAT1 signaling inhibition. AID 920. inhibition, % at 5.5 µM. NIH 3T3 STAT1-luciferase reporter, IFN-gamma, luminescence. 200,000 tested, 0.35% active;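 active = inhibition above a set limit, the mean inhibition across all tested compounds plus 3 SD, cut at about 34% in these data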
KCC2 mod = modulates chloride dependent transport by human KCC2; Q9H2X9; KCC2 cells, thallium flux FluoZin-2 fluorescence; B-score of Tl+ flux slope (higher = more flux/activation; lower = inhibition) at 10 µM; 190,000 tested, 2.2% active; AID 1456;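 active = thallium flux slope and its plate-corrected score both differing from the plate sample mean at a set confidence after two filtering rounds, in either direction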;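 note: slope of fluorescence scaled to starting intensity during 10 to 20 s after thallium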
Target sequence (Q9H2X9 whole entry, looked up): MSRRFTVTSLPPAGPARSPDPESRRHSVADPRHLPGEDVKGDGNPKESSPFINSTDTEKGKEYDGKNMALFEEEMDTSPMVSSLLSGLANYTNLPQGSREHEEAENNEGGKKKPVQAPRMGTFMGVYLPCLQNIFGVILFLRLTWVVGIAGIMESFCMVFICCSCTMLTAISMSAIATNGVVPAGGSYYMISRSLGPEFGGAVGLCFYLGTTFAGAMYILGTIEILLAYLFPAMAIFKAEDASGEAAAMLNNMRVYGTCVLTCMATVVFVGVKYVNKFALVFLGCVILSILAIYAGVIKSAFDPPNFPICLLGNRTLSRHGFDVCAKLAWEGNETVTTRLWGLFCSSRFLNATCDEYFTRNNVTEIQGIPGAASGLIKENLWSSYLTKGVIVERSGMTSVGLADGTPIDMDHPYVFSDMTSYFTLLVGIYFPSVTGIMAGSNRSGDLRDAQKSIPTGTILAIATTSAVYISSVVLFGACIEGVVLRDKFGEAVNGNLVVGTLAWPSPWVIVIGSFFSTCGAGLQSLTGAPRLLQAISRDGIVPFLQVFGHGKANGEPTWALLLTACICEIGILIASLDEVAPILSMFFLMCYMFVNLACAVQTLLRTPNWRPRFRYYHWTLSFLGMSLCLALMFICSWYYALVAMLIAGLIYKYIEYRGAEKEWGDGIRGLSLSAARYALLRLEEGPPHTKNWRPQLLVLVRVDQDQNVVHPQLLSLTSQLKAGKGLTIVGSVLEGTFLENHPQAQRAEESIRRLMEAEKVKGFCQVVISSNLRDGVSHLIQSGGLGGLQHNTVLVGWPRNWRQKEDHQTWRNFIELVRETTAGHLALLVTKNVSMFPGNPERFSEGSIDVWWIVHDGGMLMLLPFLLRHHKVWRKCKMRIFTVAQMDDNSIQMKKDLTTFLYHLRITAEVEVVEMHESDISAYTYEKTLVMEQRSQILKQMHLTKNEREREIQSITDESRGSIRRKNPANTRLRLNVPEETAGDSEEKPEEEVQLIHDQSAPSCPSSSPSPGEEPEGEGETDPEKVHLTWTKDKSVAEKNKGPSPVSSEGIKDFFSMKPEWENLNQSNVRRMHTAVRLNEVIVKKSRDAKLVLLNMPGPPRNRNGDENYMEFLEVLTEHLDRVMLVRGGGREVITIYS
Numbers stand for hits; - = inactive; ? = inconclusive; . = no result given.

SMILES | HSV augment | STAT3 act | STAT3 inh | STAT1 activator | STAT1 blocker | KCC2 mod
COc1ccc(CNc2nc(-c3cccnc3)nn2S(C)(=O)=O)cc1 | - | - | - | - | - | -
Cc1ccc(-c2cc(=O)c3cc(Cl)ccc3[nH]2)cc1 | . | . | . | 143.1 | - | -
O=C(O)c1ccc(N=NN2CCCC2)cc1 | - | - | - | - | - | -
Cc1csc(NC(=O)c2cn3ccccc3n2)n1 | - | - | 96 | - | 65 | -
CCOC(=O)COn1c(=O)c(-c2ccco2)[n+]([O-])c2ccccc21 | - | - | - | - | - | -
O=C(Nc1nsc(-c2ccccc2)n1)c1ccc(F)cc1 | - | - | - | 129 | - | -
CCc1cc2c(=O)n(-c3ccc(C)cc3)cnc2s1 | - | - | - | 139 | - | -
CN(C)/C=C/C(=O)c1cnc(-c2ccccc2)s1 | - | - | - | 131.4 | - | -
O=C(/C=C/Nc1cccc([N+](=O)[O-])c1)c1cccs1 | - | 146.0 | - | 139.2 | - | -
Cc1c(N=C2NC(=O)/C(=C/c3cccc([N+](=O)[O-])c3)S2)c(=O)n(-c2ccccc2)n1C | ? | - | - | - | - | -
COC(=O)c1cccc(NC(=S)NCCC2=CCCCC2)c1 | - | - | 52.9 | - | - | .
Cc1cccc(NC(=O)c2cnc3scc(C)n3c2=O)c1 | - | - | - | 128.6 | - | -
Cc1ccc2c(c1)NC(=O)CC(c1ccccc1)=N2 | - | - | - | - | - | -
CC(=O)Nc1cccc(-c2cn3ccc(C)cc3n2)c1 | - | - | - | 129 | - | -
O=C1CC(c2ccc(F)cc2)Sc2ccccc2N1 (stereo unspecified) | - | 135.3 | - | - | - | -
O=C(CSc1nnc(CNc2ccc(F)cc2)o1)N1CCN(C(=O)c2ccco2)CC1 | - | - | - | - | - | -
O=c1oc(-c2cccnc2)nc2ccccc12 | - | - | - | - | - | -
O=c1c2cc(-c3ccccc3)sc2ncn1-n1cccc1 | - | - | - | 129 | - | -
O=c1oc2ccccc2n1CSc1nc2ccccc2s1 | - | - | - | 136.9 | - | .
Clc1ccc(OCCSc2ncccn2)cc1 | - | - | - | 131.4 | - | -
O=C(Nc1ccc(O)c2c(=O)cc(-c3ccccc3Cl)oc12)c1cccs1 | - | . | . | . | . | -
Cc1ccccc1OC(=O)n1c(=S)oc2cc(Cl)ccc21 | - | - | - | - | - | 2.6
O=C1N2CCCc3cccc(c32)C12Nc1ccccc1S2 (stereo unspecified) | - | 135.2 | - | - | - | -
CCc1cccc(NC(=O)Cn2cc(C=O)c3ccccc32)c1 | - | - | - | - | - | -
Cc1ccc(C(=O)CCNc2ccccc2)o1 | - | - | - | 139.8 | - | -
SMILES | HSV augment | STAT3 act | STAT3 inh | STAT1 activator | STAT1 blocker | KCC2 mod
CC(=O)Nc1cc2nn(-c3ccccc3)nc2cc1Cl | - | - | - | 131.4 | - | -
CC(=O)Nc1ccccc1OCC(=O)c1ccc2c(c1)OCO2 | - | - | - | 134.7 | - | .
O=C(/C=C/Nc1ccccc1C(=O)O)c1cccs1 | . | - | - | 142.8 | - | -
Cc1ccc(C(=O)Nc2nc(=O)n(C(=O)CC(C)C)s2)cc1 | - | - | - | - | - | -
CCN(CC)C(=O)C1CCCN(c2ccccc2[N+](=O)[O-])C1 (stereo unspecified) | - | - | - | - | - | -
CCSc1nc2ccccc2[nH]1 | - | - | - | - | - | -
O=C(c1ccccc1)N1CCN(S(=O)(=O)c2ccccc2)CC1 | - | . | . | . | . | -
O=C(CSc1ncn(-c2ccccc2)n1)c1cccs1 | - | - | - | 129 | - | -
CC(C)c1ccc(-c2nnc(N)s2)cc1 | - | - | - | 132.6 | - | -
O=C(N/N=C/c1ccc(Br)s1)c1ccccn1 | - | - | - | 137 | - | -
Cc1nn(C)c(C)c1/C=N/NC(=O)c1csc2ccccc12 | - | - | - | - | - | .
O=C1c2ccccc2NC(c2cccc(O)c2)N1NS(=O)(=O)c1ccccc1 (stereo unspecified) | - | - | - | - | - | -
CCOC(=O)c1sc(NC(=O)C(C)(C)C)cc1C | - | - | - | 131.3 | - | .
O=C(O)CC(NC(=O)C1c2ccccc2Oc2ccccc21)c1ccc(OC2CCCC2)cc1 (stereo unspecified) | - | - | - | - | - | -
COc1ccc(-c2csc(N3N=C(C)C(C)C3=O)n2)cc1 (stereo unspecified) | - | - | - | 132 | - | -
COc1cccc(/C=N/NC(=O)CCc2c(C)n[nH]c2C)c1O | - | . | . | . | . | -
